Most compounds without a hit are left out; they make up all but 3.7% or so of the library.
KCNQ1 inh = blocks the human KCNQ1 potassium channel | CHO-K1 KCNQ1, FluxOR thallium flux fluorescence; stronger effect = higher value | 310,000 tested, 1.3% active | B-score at 10 µM | P51787;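 active = compounds whose thallium flux B-score, printed positive for inhibition, exceeds three library SD while starting fluorescence stays within three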;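 note: channel opened by potassium depolarization with thallium stimulus after 20 min compound exposure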
KCNK3 block = human KCNK3 channel inhibition, primary screen; O14649; 340,000 tested, 0.84% active; B-score at 10 µM; CHO-KCNK3 thallium flux, FluxOR fluorescence; stronger effect = lower value;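 active = B-score under library mean minus 4 SD, starting fluorescence ratio at most library mean plus 5 SD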;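 note: more negative B-score means stronger inhibition of thallium flux through KCNK3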
KCNK9 block = blocks the human KCNK9 two-pore domain potassium channel; 310,000 tested, 1.2% active; AID 488922; HEK293 KCNK9, FluxOR thallium flux fluorescence; stronger effect = lower value; B-score at 10 µM;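 active = ratio B-score over 3 SD below the library mean, with starting fluorescence within 5 SD of its mean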;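 note: negative B-score means less thallium flux so channel inhibition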
Kir21 block = blocks the mouse Kir2.1 inward-rectifier potassium channel | P35561 | HEK293-Kir2.1, FluxOR thallium flux fluorescence; stronger effect = lower value | B-score at 10 µM | 310,000 tested, 0.85% active;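 active = fluorescence ratio B-score at or below minus 3 SD of library scores, with starting-brightness B-score within 2 SD, cut at about -4.2 in these data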;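 note: channel flux triggered by added potassium and thallium sulfate stimulus; B-score of peak minus minimum fluorescence over baseline after thallium stimulus; more negative B-score means stronger Kir2.1 block with less thallium influx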
Target sequence (P35561 whole entry, looked up): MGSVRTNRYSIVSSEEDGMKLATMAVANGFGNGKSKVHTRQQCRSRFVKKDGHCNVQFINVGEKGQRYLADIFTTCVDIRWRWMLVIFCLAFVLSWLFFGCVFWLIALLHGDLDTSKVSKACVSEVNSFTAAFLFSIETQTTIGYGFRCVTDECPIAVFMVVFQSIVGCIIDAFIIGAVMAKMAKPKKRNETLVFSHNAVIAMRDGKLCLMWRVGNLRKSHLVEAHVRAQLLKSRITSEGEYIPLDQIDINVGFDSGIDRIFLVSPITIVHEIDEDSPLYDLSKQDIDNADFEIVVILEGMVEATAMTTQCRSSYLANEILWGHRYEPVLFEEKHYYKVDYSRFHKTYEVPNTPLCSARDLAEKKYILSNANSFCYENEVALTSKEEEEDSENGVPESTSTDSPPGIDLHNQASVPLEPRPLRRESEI
hERG rescue = compounds protecting human hERG from proarrhythmic drug block. Q12809. 310,000 tested, 0.51% active. CHO-hERG, FluxOR thallium flux, dofetilide IC70 present. activation (rescue from dofetilide block), less the hit threshold, % at 10 µM;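 active = activation above the mean of controls blocked by dofetilide plus 5 SD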;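 note: thallium influx through hERG after potassium depolarization seen as dye fluorescence rise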
KCNQ1 pot = human KCNQ1 channel potentiation or activation; P51787; CHO-K1 KCNQ1, thallium flux FluxOR fluorescence; stronger effect = higher value; B-score at 10 µM; 310,000 tested, 0.35% active; AID 2648;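 active = fluorescence ratio B-score, a plate-corrected score, at least three library SD, with initial intensity B-score within 5 SD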
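assay system = KCNQ1-transfected CHO-K1 cells | medium = assay buffer with matched DMSO | probe or stimulus = depolarizing K+/Tl+ stimulus, K2SO4 and Tl2SO4 each 12.5 mM in 5x stock | dosing = single dose | incubation = dye 90 min, compound 20 min, room temperature | detection = kinetic FluxOR fluorescence, 10 s baseline plus 110 s post-stimulus | evaluation = ratio B score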
Starred values were filed as active, the others as inactive.

For COc1ccccc1N1CCN(C2CCCN(C(=O)c3ccoc3C)C2)CC1 (configuration not stated) the results were KCNQ1 inh inactive, KCNK3 block inactive, KCNK9 block inactive, Kir21 block 1.6, hERG rescue -5 and KCNQ1 pot inactive.
`COc1ccc(C2=NS(=O)(=O)N(C)C(C(=O)Nc3ccc(C)cc3)=C2)cc1` gave KCNQ1 inh inactive, KCNK3 block inactive, KCNK9 block inactive, Kir21 block 0.2, hERG rescue -9 and KCNQ1 pot inactive.
Screening CCOc1ccccc1C=C1SC(=S)N(CC)C1=O returned KCNK3 block -9.7*.
For CC(C)C1Cc2c(sc3[nH]c(=S)n(Cc4ccccc4)c(=O)c23)CO1 (configuration not stated) the results were KCNQ1 inh inactive, KCNK3 block inactive, KCNK9 block inactive, Kir21 block -1, hERG rescue 8.8* and KCNQ1 pot 26*.
`COc1ccc(NC(=O)CCS(=O)(=O)c2ccccc2Cl)cc1S(=O)(=O)Nc1ccc(Cl)cc1` gave KCNQ1 inh inactive, KCNK3 block inactive, KCNK9 block inactive, Kir21 block -0.02, hERG rescue -8 and KCNQ1 pot inactive.
O=C1C(CO)C(CO)C(CO)C1CO (configuration not stated) was read as KCNK3 block inactive.
Screening CCN(C(=O)c1ccc(C(C)(C)C)cc1)c1nnc(Cn2nnc3ccccc32)s1 returned KCNQ1 inh 7*, KCNK3 block inactive, KCNK9 block inactive, Kir21 block -0.65, hERG rescue -21 and KCNQ1 pot inactive.
For CCN(CC(=O)Nc1ccccc1C(F)(F)F)C(=O)c1cc(-c2ccccc2)nn1-c1ccccc1 the results were KCNQ1 inh inactive, KCNK3 block inactive, KCNK9 block inactive, Kir21 block -0.44, hERG rescue -16 and KCNQ1 pot inactive.
`O=C(CN1C(=O)S/C(=C\c2ccc(Cl)cc2)C1=O)NCCCn1ccnc1` gave KCNQ1 inh inactive, KCNK3 block inactive, KCNK9 block inactive, Kir21 block -2.3, hERG rescue -11 and KCNQ1 pot inactive.
`S=C(Nc1ccc(Cl)cc1)NC1CC2CCC(C1)N2Cc1ccccc1` (configuration not stated) gave KCNQ1 inh inactive, KCNK3 block inactive, KCNK9 block inactive, Kir21 block -4.7*, hERG rescue -10 and KCNQ1 pot inactive.
O=C(Nc1cccc(-c2cccc(Cl)c2)c1)C1CCN(Cc2ccc(CO)o2)CC1 was read as KCNQ1 inh inactive, KCNK3 block inactive, KCNK9 block inactive, Kir21 block -6.1*, hERG rescue -31 and KCNQ1 pot inactive.
Screening COc1cc(OC)c(NC(=O)N2CCOCC2)cc1Cl returned KCNQ1 inh inactive, KCNK3 block inactive, KCNK9 block inactive, Kir21 block -0.49, hERG rescue -9 and KCNQ1 pot inactive.
Cc1cccc(OCC(O)CN2CCc3ccccc3C2)c1 (configuration not stated) was read as KCNQ1 inh inactive, KCNK3 block inactive, KCNK9 block inactive, Kir21 block -8.8*, hERG rescue -11 and KCNQ1 pot inactive.
Screening COCCCNC(=O)c1cn(-c2cccc(OC)c2)c(=O)c2ccccc12 returned KCNQ1 inh inactive, KCNK3 block inactive, KCNK9 block inactive, Kir21 block -1, hERG rescue -1 and KCNQ1 pot inactive.
Screening Cn1c(=O)c2nc(-c3ccccc3)c(-c3ccccc3)nc2n(C)c1=O returned KCNQ1 inh inactive, KCNK3 block inactive, KCNK9 block inactive, Kir21 block -0.2, hERG rescue -4 and KCNQ1 pot inactive.
Screening CC(C)(C)c1ccc(C(=O)NC(=S)Nc2nc3c(s2)CCCC3)cc1 returned KCNQ1 inh inactive, KCNK3 block inactive, KCNK9 block inactive, Kir21 block -0.5, hERG rescue 28* and KCNQ1 pot 33*.
Screening CCCn1nc(C(=O)NNC(=O)c2ccc(C)c(C)c2)c2ccccc2c1=O returned KCNK3 block inactive.
`OCCN(CCO)c1ccc(C(c2ccc(Cl)cc2)c2ccc(N(CCO)CCO)cc2Cl)c(Cl)c1` gave KCNQ1 inh inactive, KCNK3 block inactive, KCNK9 block inactive, Kir21 block -0.03, hERG rescue -4 and KCNQ1 pot 8*.
`Cc1ccc(C2=NNC3(CCOC(C)(C)C3)S2)cc1` (configuration not stated) gave KCNQ1 inh inactive, KCNK3 block inactive, KCNK9 block inactive, Kir21 block -1.9, hERG rescue -2 and KCNQ1 pot inactive.
CCCc1ccc(OCC(=O)NNC(=O)c2cccnc2)cc1 was read as KCNQ1 inh inactive, KCNK3 block inactive, KCNK9 block inactive, Kir21 block 2.7, hERG rescue -2 and KCNQ1 pot inactive.
For COc1ccc(N(C(=O)c2snc(C(N)=O)c2N)C(C(=O)NC2CCCCC2)c2ccc(C)o2)c(OC)c1 (configuration not stated) the results were KCNQ1 inh 6*, KCNK3 block inactive, KCNK9 block inactive, Kir21 block 0.75, hERG rescue -9 and KCNQ1 pot inactive.
For CCOC(=O)c1c(NC(=O)CSc2nc3ccc(C)cc3[nH]2)sc2c1CC(C)(C)NC2(C)C the results were KCNQ1 inh inactive, KCNK3 block inactive, KCNK9 block inactive, Kir21 block -4.8*, hERG rescue -12 and KCNQ1 pot inactive.
`Cc1ccc(C)c(N2CCN(c3nc4ccccc4c(=O)n3Cc3ccccc3)CC2)c1` gave KCNQ1 inh inactive, KCNK3 block inactive, KCNK9 block -7.6*, Kir21 block 1.6, hERG rescue -12 and KCNQ1 pot inactive.
O=C(c1ccc(Cl)cc1)C1CCN(C(=S)Nc2ccccc2)CC1 was read as KCNK3 block inactive.
Screening CCC(=O)Nc1ccccc1C(=O)OCC(=O)c1cccc2ccccc12 returned KCNQ1 inh inactive, KCNK3 block -11*, KCNK9 block -7.3*, Kir21 block 1.4, hERG rescue -10 and KCNQ1 pot inactive.
Screening CCOC(=O)C1=C(C)NC(C)=C(C(=O)OCC)C1c1ccccc1/C=C/C(=O)OC(C)(C)C returned KCNQ1 inh 8*, KCNK9 block inactive, Kir21 block 0.27, hERG rescue -10 and KCNQ1 pot inactive.
Screening Cc1nc(NC(=O)c2ccccc2)sc1-c1csc(Nc2cccc(F)c2)n1 returned KCNQ1 inh inactive, KCNK9 block inactive, Kir21 block 1.4, hERG rescue -7 and KCNQ1 pot inactive.

High-throughput results deposited in PubChem BioAssay by Johns Hopkins Ion Channel Center.
